Measurements published in ChEMBL document CHEMBL3352004, “(7-Benzyloxy-2,3-dihydro-1H-pyrrolo[1,2-a]indol-1-yl)acetic Acids as S1P1 Functional Antagonists” (ACS Med Chem Lett, 2014).
≈ marks a conversion by molar mass, not a printed value.

test system: not listed separately; assay: Half life in human; assay type: ADME, organism-based; conditions: in vivo

**Q.** For `CCCCCCCCc1ccc(CCC(N)(CO)CO)cc1` [FINGOLIMOD], which half-life is on record?
**A.** 3.71 days

biological target: T1, Sphingosine 1-phosphate receptor 1 (Homo sapiens, UniProt P21453); assay: Agonist activity at human S1P1 receptor assessed as cAMP accumulation by HTRF assay; assay type: functional; conditions: not given
Method in brief: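 S1P1 engagement measured as cyclase activity in a homogeneous time-resolved fluorescence (HTRF) assay.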

T1 sequence (P21453 whole entry): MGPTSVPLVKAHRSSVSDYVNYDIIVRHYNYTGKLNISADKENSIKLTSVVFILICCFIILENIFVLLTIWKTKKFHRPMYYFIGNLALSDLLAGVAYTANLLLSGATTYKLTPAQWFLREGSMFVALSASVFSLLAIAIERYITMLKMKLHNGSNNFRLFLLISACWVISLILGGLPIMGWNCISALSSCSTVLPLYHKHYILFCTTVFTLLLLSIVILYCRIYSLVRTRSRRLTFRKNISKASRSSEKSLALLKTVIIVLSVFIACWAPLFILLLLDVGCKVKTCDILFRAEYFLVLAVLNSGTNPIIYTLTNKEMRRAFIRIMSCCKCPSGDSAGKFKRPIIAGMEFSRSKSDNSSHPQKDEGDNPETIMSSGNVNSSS

**Q.** With `O=C(O)CC1CCn2c1cc1cc(OCc3ccc(OCC4CC4)c(C(F)(F)F)c3)ccc12` (racemic) as the compound, how does the EC50 read?
**A.** 1.1 nM

**Q.** For `O=C(O)CC1CCn2c1cc1cc(OCc3ccc(OCF)c(C(F)(F)F)c3)ccc12` (racemic), which EC50 is on record?
**A.** 6.7 nM

**Q.** For `O=C(O)CC1CCn2c1cc1cc(OCc3ccc(Cl)c(C(F)(F)F)c3)ccc12` (racemic), which EC50 is on record?
**A.** 150 nM

**Q.** For `CC(C)Oc1ccc(COc2ccc3c(c2)cc2n3CCC2CC(=O)O)cc1C(F)(F)F` (single isomer, unassigned; enantiomer 2), which EC50 is on record?
**A.** 0.64 nM

**Q.** For `O=C(O)CC1CCn2c1cc1cc(OCc3ccc(C4CCCC4)c(C(F)(F)F)c3)ccc12` (racemic), which EC50 is on record?
**A.** 0.095 nM

**Q.** With `N#Cc1ccc(COc2ccc3c(c2)cc2n3CCC2CC(=O)O)cc1C(F)(F)F` (racemic) as the compound, how does the EC50 read?
**A.** 83 nM

**Q.** With `O=C(O)CC1CCn2c1cc1cc(OCc3ccc(C4CCCC4)c(C(F)(F)F)c3)ccc12` (stereo in doubt; 12b) as the compound, how does the EC50 read?
**A.** 0.32 nM

**Q.** With `O=C(O)CC1CCn2c1cc1cc(OCc3ccc(C4CCCC4)c(C(F)(F)F)c3)ccc12` (stereo in doubt; 12a) as the compound, how does the EC50 read?
**A.** 0.041 nM

**Q.** For `CC(C)Oc1ccc(COc2ccc3c(c2)cc2n3CCC2CC(=O)O)cc1C#N` (racemic), which EC50 is on record?
**A.** 0.15 nM

**Q.** For `CC(C)Oc1ccc(COc2ccc3c(c2)cc2n3CCC2CC(=O)O)cc1C(F)(F)F` (racemic), which EC50 is on record?
**A.** 0.15 nM

**Q.** For `N#Cc1cc(COc2ccc3c(c2)cc2n3CCC2CC(=O)O)ccc1C1CCCC1` (racemic), which EC50 is on record?
**A.** 0.49 nM

**Q.** With `CC(C)Oc1ccc(COc2ccc3c(c2)cc2n3CCC2CC(=O)O)cc1C#N` (stereo in doubt; 19b) as the compound, how does the EC50 read?
**A.** 1.5 nM

biological target: T1, Sphingosine 1-phosphate receptor 1; assay: Agonist activity at human S1P1 receptor assessed as cAMP accumulation by HTRF assay relative to S1P; assay type: functional; conditions: not given

**Q.** With `O=C(O)CC1CCn2c1cc1cc(OCc3ccc(OCC4CC4)c(C(F)(F)F)c3)ccc12` (racemic) as the compound, how does the Emax read?
**A.** 100%

**Q.** With `O=C(O)CC1CCn2c1cc1cc(OCc3ccc(OCF)c(C(F)(F)F)c3)ccc12` (racemic) as the compound, how does the Emax read?
**A.** 119%

**Q.** Which Emax does the source give for `O=C(O)CC1CCn2c1cc1cc(OCc3ccc(Cl)c(C(F)(F)F)c3)ccc12` (racemic) here?
**A.** 116%

**Q.** For `N#Cc1ccc(COc2ccc3c(c2)cc2n3CCC2CC(=O)O)cc1C(F)(F)F` (racemic), which Emax is on record?
**A.** 104%

**Q.** Which Emax does the source give for `N#Cc1cc(COc2ccc3c(c2)cc2n3CCC2CC(=O)O)ccc1C1CCCC1` (racemic) here?
**A.** 92%

biological target: T1, Sphingosine 1-phosphate receptor 1; assay: Agonist activity at human S1P1 receptor by beta-arrestin recruitment assay; conditions: not given

**Q.** For `CC(C)Oc1ccc(COc2ccc3c(c2)cc2n3CCC2CC(=O)O)cc1C(F)(F)F` (single isomer, unassigned; enantiomer 2), which EC50 is on record?
**A.** 40 nM

**Q.** For `O=C(O)CC1CCn2c1cc1cc(OCc3ccc(C4CCCC4)c(C(F)(F)F)c3)ccc12` (stereo in doubt; 12b), which EC50 is on record?
**A.** 20 nM

**Q.** Which EC50 does the source give for `O=C(O)CC1CCn2c1cc1cc(OCc3ccc(C4CCCC4)c(C(F)(F)F)c3)ccc12` (stereo in doubt; 12a) here?
**A.** 2.5 nM

**Q.** For `CC(C)Oc1ccc(COc2ccc3c(c2)cc2n3CCC2CC(=O)O)cc1C#N` (stereo in doubt; 19b), which EC50 is on record?
**A.** 160 nM

biological target: Sphingosine 1-phosphate receptor 2 (Homo sapiens, UniProt O95136); assay: Agonist activity at human S1P2 receptor by beta-arrestin recruitment assay; conditions: not given
Sequence (O95136 whole entry): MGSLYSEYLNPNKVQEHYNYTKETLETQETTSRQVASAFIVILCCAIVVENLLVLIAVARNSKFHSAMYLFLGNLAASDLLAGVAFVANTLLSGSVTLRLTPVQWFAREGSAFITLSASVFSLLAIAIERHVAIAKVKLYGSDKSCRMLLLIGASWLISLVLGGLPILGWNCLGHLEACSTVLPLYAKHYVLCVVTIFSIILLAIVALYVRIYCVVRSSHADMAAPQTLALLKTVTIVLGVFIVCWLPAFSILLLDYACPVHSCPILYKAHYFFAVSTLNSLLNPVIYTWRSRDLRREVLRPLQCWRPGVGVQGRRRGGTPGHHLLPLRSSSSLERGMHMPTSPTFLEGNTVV

**Q.** For `CC(C)Oc1ccc(COc2ccc3c(c2)cc2n3CCC2CC(=O)O)cc1C(F)(F)F` (single isomer, unassigned; enantiomer 2), which EC50 is on record?
**A.** > 10 µM

**Q.** Which EC50 does the source give for `O=C(O)CC1CCn2c1cc1cc(OCc3ccc(C4CCCC4)c(C(F)(F)F)c3)ccc12` (stereo in doubt; 12b) here?
**A.** > 10 µM

**Q.** With `O=C(O)CC1CCn2c1cc1cc(OCc3ccc(C4CCCC4)c(C(F)(F)F)c3)ccc12` (stereo in doubt; 12a) as the compound, how does the EC50 read?
**A.** > 10 µM

**Q.** With `CC(C)Oc1ccc(COc2ccc3c(c2)cc2n3CCC2CC(=O)O)cc1C#N` (stereo in doubt; 19b) as the compound, how does the EC50 read?
**A.** > 10 µM

biological target: Sphingosine 1-phosphate receptor 3 (Homo sapiens, UniProt Q99500); assay: Agonist activity at human S1P3 receptor by beta-arrestin recruitment assay; conditions: not given
Sequence (Q99500 whole entry): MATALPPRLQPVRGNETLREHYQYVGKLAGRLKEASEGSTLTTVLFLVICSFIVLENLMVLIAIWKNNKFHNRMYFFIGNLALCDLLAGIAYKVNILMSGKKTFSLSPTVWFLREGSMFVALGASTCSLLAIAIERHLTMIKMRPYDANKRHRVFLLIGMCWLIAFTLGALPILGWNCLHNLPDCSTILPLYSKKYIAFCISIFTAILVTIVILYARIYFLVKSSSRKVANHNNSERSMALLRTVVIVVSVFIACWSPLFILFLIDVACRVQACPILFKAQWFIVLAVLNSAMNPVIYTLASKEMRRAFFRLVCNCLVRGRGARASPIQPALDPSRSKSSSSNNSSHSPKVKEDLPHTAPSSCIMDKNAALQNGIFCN

**Q.** For `CC(C)Oc1ccc(COc2ccc3c(c2)cc2n3CCC2CC(=O)O)cc1C(F)(F)F` (single isomer, unassigned; enantiomer 2), which EC50 is on record?
**A.** > 10 µM

**Q.** With `O=C(O)CC1CCn2c1cc1cc(OCc3ccc(C4CCCC4)c(C(F)(F)F)c3)ccc12` (stereo in doubt; 12b) as the compound, how does the EC50 read?
**A.** > 10 µM

**Q.** With `O=C(O)CC1CCn2c1cc1cc(OCc3ccc(C4CCCC4)c(C(F)(F)F)c3)ccc12` (stereo in doubt; 12a) as the compound, how does the EC50 read?
**A.** > 10 µM

**Q.** Which EC50 does the source give for `CC(C)Oc1ccc(COc2ccc3c(c2)cc2n3CCC2CC(=O)O)cc1C#N` (stereo in doubt; 19b) here?
**A.** > 10 µM

biological target: T2, Sphingosine 1-phosphate receptor 4 (Homo sapiens, UniProt O95977); assay: Agonist activity at human S1P4 receptor by beta-arrestin recruitment assay; conditions: not given
T2 sequence (O95977 whole entry): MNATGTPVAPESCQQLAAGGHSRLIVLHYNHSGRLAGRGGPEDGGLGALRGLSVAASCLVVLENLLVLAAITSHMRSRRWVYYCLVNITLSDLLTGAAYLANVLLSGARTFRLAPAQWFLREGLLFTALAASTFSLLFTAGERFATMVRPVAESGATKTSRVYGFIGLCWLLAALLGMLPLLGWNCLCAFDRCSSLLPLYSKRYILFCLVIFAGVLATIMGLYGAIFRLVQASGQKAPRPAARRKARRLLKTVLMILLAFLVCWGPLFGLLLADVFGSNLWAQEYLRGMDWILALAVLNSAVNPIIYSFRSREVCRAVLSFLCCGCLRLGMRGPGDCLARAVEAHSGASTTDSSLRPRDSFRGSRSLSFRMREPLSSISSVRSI

**Q.** Which EC50 does the source give for `CC(C)Oc1ccc(COc2ccc3c(c2)cc2n3CCC2CC(=O)O)cc1C(F)(F)F` (single isomer, unassigned; enantiomer 2) here?
**A.** > 10000 nM

**Q.** Which EC50 does the source give for `O=C(O)CC1CCn2c1cc1cc(OCc3ccc(C4CCCC4)c(C(F)(F)F)c3)ccc12` (stereo in doubt; 12b) here?
**A.** 420 nM

**Q.** Which EC50 does the source give for `O=C(O)CC1CCn2c1cc1cc(OCc3ccc(C4CCCC4)c(C(F)(F)F)c3)ccc12` (stereo in doubt; 12a) here?
**A.** 570 nM

**Q.** For `CC(C)Oc1ccc(COc2ccc3c(c2)cc2n3CCC2CC(=O)O)cc1C#N` (stereo in doubt; 19b), which EC50 is on record?
**A.** > 10000 nM

biological target: Sphingosine 1-phosphate receptor 5 (Homo sapiens, UniProt Q9H228); assay: Agonist activity at human S1P5 receptor by beta-arrestin recruitment assay; conditions: not given
Sequence (Q9H228 whole entry): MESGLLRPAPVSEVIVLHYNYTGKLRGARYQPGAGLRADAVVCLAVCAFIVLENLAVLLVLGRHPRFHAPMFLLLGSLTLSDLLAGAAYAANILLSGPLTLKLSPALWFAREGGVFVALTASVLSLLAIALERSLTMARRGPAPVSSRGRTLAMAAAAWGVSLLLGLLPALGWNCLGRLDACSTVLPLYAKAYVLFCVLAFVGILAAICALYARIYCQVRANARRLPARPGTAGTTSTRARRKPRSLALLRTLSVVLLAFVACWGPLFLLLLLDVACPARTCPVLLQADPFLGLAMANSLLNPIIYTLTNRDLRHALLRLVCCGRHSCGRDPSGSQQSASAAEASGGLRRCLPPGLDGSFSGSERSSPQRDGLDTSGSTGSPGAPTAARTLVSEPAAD

**Q.** Which EC50 does the source give for `CC(C)Oc1ccc(COc2ccc3c(c2)cc2n3CCC2CC(=O)O)cc1C(F)(F)F` (single isomer, unassigned; enantiomer 2) here?
**A.** > 10000 nM

**Q.** For `O=C(O)CC1CCn2c1cc1cc(OCc3ccc(C4CCCC4)c(C(F)(F)F)c3)ccc12` (stereo in doubt; 12b), which EC50 is on record?
**A.** 81 nM

**Q.** With `O=C(O)CC1CCn2c1cc1cc(OCc3ccc(C4CCCC4)c(C(F)(F)F)c3)ccc12` (stereo in doubt; 12a) as the compound, how does the EC50 read?
**A.** 107 nM

**Q.** Which EC50 does the source give for `CC(C)Oc1ccc(COc2ccc3c(c2)cc2n3CCC2CC(=O)O)cc1C#N` (stereo in doubt; 19b) here?
**A.** 9800 nM

test system: not listed separately; assay: Systemic clearance in Sprague-Dawley rat at 1 mg/kg, iv; assay type: ADME, organism-based; parameters: dose 1 mg/kg, route intravenous; conditions: in vivo

**Q.** For `O=C(O)CC1CCn2c1cc1cc(OCc3ccc(C4CCCC4)c(C(F)(F)F)c3)ccc12` (stereo in doubt; 12a), which clearance is on record?
**A.** 1.2 mL/min/kg

test system: not listed separately; assay: Volume of distribution at steady state in Sprague-Dawley rat at 1 mg/kg, iv; assay type: ADME, organism-based; parameters: dose 1 mg/kg, route intravenous; conditions: in vivo, read-out: Vdss

**Q.** With `O=C(O)CC1CCn2c1cc1cc(OCc3ccc(C4CCCC4)c(C(F)(F)F)c3)ccc12` (stereo in doubt; 12a) as the compound, how does the Vd read?
**A.** 0.986 L/kg

test system: not listed separately; assay: Cmax in Sprague-Dawley rat at 1 mg/kg, po; assay type: ADME, organism-based; parameters: dose 1 mg/kg, route oral; conditions: in vivo

**Q.** With `O=C(O)CC1CCn2c1cc1cc(OCc3ccc(C4CCCC4)c(C(F)(F)F)c3)ccc12` (stereo in doubt; 12a) as the compound, how does the Cmax read?
**A.** 526 ng/mL

test system: not listed separately; assay: Tmax in Sprague-Dawley rat at 1 mg/kg, po; assay type: ADME, organism-based; parameters: dose 1 mg/kg, route oral; conditions: in vivo

**Q.** For `O=C(O)CC1CCn2c1cc1cc(OCc3ccc(C4CCCC4)c(C(F)(F)F)c3)ccc12` (stereo in doubt; 12a), which Tmax is on record?
**A.** 2.67 h

test system: not listed separately; assay: AUC (0 to infinity) in Sprague-Dawley rat at 1 mg/kg, iv or at 1 mg/kg, po; assay type: ADME, organism-based; conditions: plasma

**Q.** For `O=C(O)CC1CCn2c1cc1cc(OCc3ccc(C4CCCC4)c(C(F)(F)F)c3)ccc12` (stereo in doubt; 12a), which AUC(0-inf) is on record?
**A.** 5430 ng·h/mL

test system: not listed separately; assay: Elimination half life in Sprague-Dawley rat at 1 mg/kg, po; assay type: ADME, organism-based; parameters: dose 1 mg/kg, route oral; conditions: in vivo, read-out: beta t1/2 (converted)

**Q.** With `O=C(O)CC1CCn2c1cc1cc(OCc3ccc(C4CCCC4)c(C(F)(F)F)c3)ccc12` (stereo in doubt; 12a) as the compound, how does the half-life read?
**A.** 550 min

test system: not listed separately; assay: Oral bioavailability in Sprague-Dawley rat at 1 mg/kg; assay type: ADME, organism-based; conditions: in vivo

**Q.** For `O=C(O)CC1CCn2c1cc1cc(OCc3ccc(C4CCCC4)c(C(F)(F)F)c3)ccc12` (stereo in doubt; 12a), which bioavailability is on record?
**A.** 39%

test system: not listed separately; assay: Ratio of drug level in brain to plasma in Sprague-Dawley rat; assay type: ADME; conditions: read-out: BPR
Method in brief: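 Abbreviated rat CNS distribution: a single 1.0 mg/kg oral dose, with brain and plasma drug levels measured over 6 h. Brain-to-plasma ratio derived from these levels.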

**Q.** With `O=C(O)CC1CCn2c1cc1cc(OCc3ccc(C4CCCC4)c(C(F)(F)F)c3)ccc12` (stereo in doubt; 12a) as the compound, how does the Kp read?
**A.** 0.53

species: Rattus norvegicus; assay: Reduction in lymphocyte count in Sprague-Dawley rat; assay type: functional, organism-based; conditions: not given
Method in brief: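 A PK/PD model relating plasma drug concentration to circulating lymphocyte counts was used to derive the plasma concentration that reduces lymphocytes by 50% (LL IC50, ng/mL).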

**Q.** For `O=C(O)CC1CCn2c1cc1cc(OCc3ccc(C4CCCC4)c(C(F)(F)F)c3)ccc12` (stereo in doubt; 12a), which IC50 is on record?
**A.** 0.0241 µg/mL (≈ 0.0527 µM)
